pIC50: −log10 of the molar value.

Data set [1] deals with T1, Orexin/Hypocretin receptor type 1 (Homo sapiens, UniProt O43613).
T1 sequence (O43613 whole entry): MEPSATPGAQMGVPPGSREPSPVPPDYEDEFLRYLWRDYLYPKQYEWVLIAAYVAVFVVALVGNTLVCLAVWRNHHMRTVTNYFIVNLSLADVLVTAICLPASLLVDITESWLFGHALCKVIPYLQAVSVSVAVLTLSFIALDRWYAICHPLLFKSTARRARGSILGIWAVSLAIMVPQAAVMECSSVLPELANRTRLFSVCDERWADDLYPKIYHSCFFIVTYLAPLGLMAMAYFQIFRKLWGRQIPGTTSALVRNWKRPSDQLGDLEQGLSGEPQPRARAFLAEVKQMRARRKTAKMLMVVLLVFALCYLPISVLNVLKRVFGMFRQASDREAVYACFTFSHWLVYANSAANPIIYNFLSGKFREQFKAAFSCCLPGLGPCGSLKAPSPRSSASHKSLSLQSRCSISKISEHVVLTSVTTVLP
The data set can be described thus: Antagonist activity at human OX1R expressed in CHO cells assessed as inhibition of calcium mobilization by FLIPR assay. Type of data set: functional, cell-based.

Data set [2] is described as follows: Ratio of drug level from brain to plasma in Wistar rat at 100 mg/kg, po after 3 hrs. Format: ADME, organism-based. Details: dose 100 mg/kg, route oral. The conditions noted are these: read-out: BPR. In a few lines: (§1)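 Male Wistar rats on 12 h light/dark cycle dosed orally at 100 mg/kg in PEG-400. Plasma and brain collected from the same animal at 3 h (±5 min). Blood drawn from caudal vena cava into EDTA and centrifuged for plasma. Brain taken after cardiac perfusion with 0.9% NaCl and homogenized in one volume cold phosphate buffer pH 7.4.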

Data set [3] in a line: Plasma concentration in Wistar rat at 100 mg/kg, po after 3 hrs. Type of data set: ADME, organism-based. The arrangement: dose 100 mg/kg, route oral. In a few lines:
as §1

Data set [4] is described as follows: Drug uptake in Wistar rat brain at 100 mg/kg, po after 3 hrs. Details: dose 100 mg/kg, route oral. The conditions noted are these: read-out: Drug uptake. Format: ADME, organism-based. Summed up: as §1
A further data set concerns the target T2, Orexin receptor type 2 (Homo sapiens, UniProt O43614).
T2 sequence (O43614 whole entry): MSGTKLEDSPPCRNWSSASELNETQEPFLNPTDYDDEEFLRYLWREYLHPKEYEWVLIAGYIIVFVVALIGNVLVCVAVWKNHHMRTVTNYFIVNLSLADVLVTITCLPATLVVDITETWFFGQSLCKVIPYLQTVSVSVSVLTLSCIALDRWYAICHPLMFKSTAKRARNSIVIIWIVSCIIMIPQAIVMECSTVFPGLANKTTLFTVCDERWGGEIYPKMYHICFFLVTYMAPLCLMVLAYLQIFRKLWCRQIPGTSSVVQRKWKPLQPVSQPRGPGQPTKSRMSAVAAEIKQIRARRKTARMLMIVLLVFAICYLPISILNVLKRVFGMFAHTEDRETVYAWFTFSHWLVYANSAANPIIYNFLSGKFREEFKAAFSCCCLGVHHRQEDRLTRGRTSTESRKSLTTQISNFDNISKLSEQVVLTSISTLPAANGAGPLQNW
Description: Antagonist activity at human OX2R expressed in CHO cells assessed as inhibition of calcium mobilization by FLIPR assay. Format: functional, cell-based. In a few lines:
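CHO cells stably expressing human OX2R, loaded with fluo-3 AM calcium dye at 37 °C in 5% CO2, then washed. Antagonist added at varying concentrations before an approximate EC80 of orexin A. Ca2+ mobilization read by FLIPR; IC50 taken as concentration inhibiting 50% of the orexin A-induced calcium response.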

Data set [5] relates to Rattus norvegicus. The data set can be described thus: Sleep-promoting activity in Wistar rat electroencephalographic model assessed as increase in time spent in rapid eye movement sleep at 100 mg/kg, po measured over 12 hrs relative to vehicle-treated control. Type of data set: functional. In a few lines:
(§2)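 Freely moving adult male Wistar rats carrying radiotelemetric implants recording EEG, EMG and locomotor activity in the home cage. Oral dose of 100 mg/kg in 100% PEG-400 given at the start of the dark phase. Crossover design with 12 or 16 rats per group and at least 4-day washout. Read-outs over the 12 h night versus vehicle; means ± SEM, paired t-test.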

Data set [6] deals with Rattus norvegicus. The data set can be described thus: Sleep-promoting activity in Wistar rat electroencephalographic model assessed as time spent in non-rapid eye movement sleep at 100 mg/kg, po measured over 12 hrs relative to total sleep time (reference value: 85.4 to 87.3%). Type of data set: functional. In a few lines: as §2
Data set [7] concerns Rattus norvegicus. The data set can be described thus: Sleep-promoting activity in Wistar rat electroencephalographic model assessed as time spent in rapid eye movement sleep at 100 mg/kg, po measured over 12 hrs relative to total sleep time (reference value: 12.7 to 14.6%). Type of data set: functional. Summed up:
as §2

In data set [8] the test system is Rattus norvegicus. Description: Sleep-promoting activity in Wistar rat electroencephalographic model assessed as increase in time spent in non-rapid eye movement sleep at 100 mg/kg, po measured over 12 hrs relative to vehicle-treated control. Type of data set: functional. In a few lines: as §2
For data set [9], the system named is Rattus norvegicus. The data set can be described thus: Sleep-promoting activity in Wistar rat electroencephalographic model assessed as reduction of time spent in active wake at 100 mg/kg, po measured over 12 hrs relative to vehicle-treated control. Type of data set: functional. Details: scale not given: the % may be the effect or the level left. In a few lines:
as §2

Data set [10] deals with Rattus norvegicus. The data set can be described thus: Sleep-promoting activity in Wistar rat electroencephalographic model assessed as decrease in home cage activity at 100 mg/kg, po measured over 12 hrs relative to vehicle-treated control. Type of data set: functional. The arrangement: scale not given: the % may be the effect or the level left. In a few lines: as §2
For data set [11], the system named is MDR1 (human). The data set can be described thus: Efflux ratio of apparent permeability […] to apical side in MDCK cells expressing human MDR1. Type of data set: ADME, cell-based, Canis lupus familiaris. The settings on record: dog.
Data set [12] concerns MDR1 (human). The data set can be described thus: Apparent permeability across basolateral to apical side in MDCK cells expressing human MDR1. Format: ADME, cell-based, Canis lupus familiaris. The settings on record: dog.
Data set [13] concerns MDR1 (human). Description: Apparent permeability across apical to basolateral side in MDCK cells expressing human MDR1. The conditions noted are these: dog. Format: ADME, cell-based, Canis lupus familiaris.

A word on the pIC50: it is −log10 of the IC50, conventionally taken in molar units. On to `CNC(=O)[C@@H](c1ccccc1)N1CCn2c(C3CC3)nc(Cl)c2[C@@H]1CCc1ccc(C(F)(F)F)cc1`, for which, in [1], the pIC50 is 7.52.
For `CCc1nc(Cl)c2n1CCN([C@@H](C(=O)NC)c1ccccc1)[C@H]2CCc1ccc(C(F)(F)F)c(F)c1F`, in data set [2], the Kp at 3 h stood at 0.1. Further, the concentration at 3 h worked out at 6.77 µM in data set [3] and 695 nM in [4]. Further, the pIC50 on Orexin receptor type 2 was 7.85; in [1] it was 7.77.
`CCc1nc(Cl)c2n1CCN([C@@H](C(=O)NC)c1ccccc1)[C@H]2CCc1cc(F)c(C(F)(F)F)cc1F`: the pIC50 at Orexin receptor type 2 is 7.77; in data set [1], 7.49.
For the compound `CCc1nc(Cl)c2n1CCN([C@@H](C(=O)NC)c1ccccc1)[C@H]2CCc1cc(F)c(C(F)(F)F)c(F)c1`, the pIC50 on Orexin receptor type 2 was 8.10; in [1] it was 7.80.
Regarding `CCc1nc(Cl)c2n1CCN([C@@H](C(=O)NC)c1ccccc1)[C@H]2CCc1ccc(F)c(F)c1F`, in data set [2], the Kp at 3 h was found to be 0.05. In addition, the values for the concentration at 3 h in [3] and in data set [4] were 0.387 µM and 18 nM, respectively. The figures for the pIC50 (on Orexin receptor type 2; in data set [1]) were 8.30 and 7.52, respectively.
As to `CCc1nc(Cl)c2n1CCN([C@@H](C(=O)NC)c1ccccc1)[C@H]2CCc1ccc(F)c(C(F)(F)F)c1`, the pIC50 at Orexin receptor type 2 was 7.80; in data set [1], 6.42.
On to `CCc1nc(Cl)c2n1CCN([C@@H](C(=O)NC)c1ccccc1)[C@H]2CCc1cccc(C(F)(F)F)c1F`, for which the Kp at 3 h in data set [2] came out at 0.07. Besides, the concentration at 3 h was determined as 1.85 µM in [3] and 136 nM in data set [4]. Also, the results for the pIC50 (at Orexin receptor type 2; in data set [1]) were 8.05 and 7.80, respectively.
The corresponding values for `CNC(=O)[C@@H](c1ccccc1)N1CCn2c(C3CC3)nc(Cl)c2[C@@H]1CCc1ccc(C(F)(F)F)c(F)c1` are 0.07, 6.8 µM, 450 nM, 8.00 and 7.28.
Turning to `CNC(=O)[C@@H](c1ccccc1)N1CCn2c(C3CC3)nc(Cl)c2[C@@H]1CCc1ccc(C(F)(F)F)cc1F`, in [2], the Kp at 3 h was found to be 0.05. For the same compound, the concentration at 3 h worked out at 6.76 µM in [3] and 338 nM in data set [4]. Further, the pIC50 at Orexin receptor type 2 was 7.59; in data set [1], 7.03.
`CNC(=O)[C@@H](c1ccccc1)N1CCn2c(C3CC3)nc(Cl)c2[C@@H]1CCc1ccc(OC(F)F)c(F)c1`: the pIC50 is 8.70 on Orexin receptor type 2 and 6.77 in [1].
In the case of `CCc1nc(Cl)c2n1CCN([C@@H](C(=O)NC)c1ccccc1)[C@H]2CCc1cccc(C(F)(F)F)c1`, the pIC50 is 8.00 on Orexin receptor type 2 and 7.14 in data set [1].
For `CCc1nc(Cl)c2n1CCN([C@@H](C(=O)NC)c1ccccc1)[C@H]2COc1ccc(C(F)(F)F)cc1`, the results for the pIC50 (on Orexin receptor type 2; in [1]) were 8.05 and 6.37, respectively.
For `CCc1nc(Cl)c2n1CCN([C@@H](C(=O)NC)c1ccccc1)[C@H]2COc1cccc(C(F)(F)F)c1`, the pIC50 at Orexin receptor type 2 is 8.40; in [1], 6.51.
The matching figures for `CCc1nc(Cl)c2n1CCN([C@@H](C(=O)NC)c1ccccc1)[C@H]2CCc1ccc(C#N)cc1`: 7.80 and 5.41.
On to `CCc1nc(Cl)c2n1CCN([C@@H](C(=O)NC)c1ccccc1)[C@H]2CCc1ccc(OC(F)F)cc1`, for which the pIC50 is 9.00 on Orexin receptor type 2 and 7.13 in data set [1].
The matching figures for `CCc1nc(Cl)c2n1CCN([C@@H](C(=O)NC)c1ccccc1)[C@H]2CCc1ccc(OC(F)(F)F)cc1`: 7.74 and 6.69.
For orientation: efflux ratio means the permeability from basolateral to apical divided by that in the opposite direction, in the common usage. A word on the Papp B→A: it is the apparent permeability from the basolateral to the apical side of a cell layer. Usually Papp A→B stands for the apparent permeability from the apical to the basolateral side of a cell layer. As to `CCc1nc(Cl)c2n1CCN([C@@H](C(=O)NC)c1ccccc1)[C@H]2CCc1ccc(C(F)(F)F)c(F)c1`, the Activity in the data set on Rattus norvegicus [5] was determined as 9%; with Rattus norvegicus [6], 86.2%; with Rattus norvegicus [7] it was 13.8%; in the data set with Rattus norvegicus [8], 16%; in the data set with Rattus norvegicus [9], 13%; with Rattus norvegicus [10], 36%. In addition, the efflux ratio in the data set on MDR1 (human) [11] turned out to be 35. In addition, in the data set on MDR1 (human) [12], the Papp B→A is 68.8 ×10⁻⁶ cm/s. Moreover, the Papp A→B with MDR1 (human) [13] is 1.98 ×10⁻⁶ cm/s. Further, the Kp at 3 h in data set [2] was found to be 0.12. For the same compound, the values for the concentration at 3 h in data set [3] and in data set [4] were 9.81 µM and 1220 nM, respectively. In addition, the pIC50 at Orexin receptor type 2 is 8.15; in data set [1] it was 7.74.
For the compound `CCc1nc(Cl)c2n1CCN([C@@H](C(=O)NC)c1ccccc1)[C@@H]2CCc1ccc(C(F)(F)F)c(F)c1`, the values for the pIC50 (on Orexin receptor type 2; in [1]) were 6.64 and 6.26, respectively.
Turning to `CCc1nc(Cl)c2n1CCN([C@@H](C(=O)NC)c1ccccc1)[C@H]2CCc1ccc(C(F)(F)F)c(Cl)c1`, in data set [2], the Kp at 3 h was 0.08. In addition, the values for the concentration at 3 h in data set [3] and in data set [4] were 1.6 µM and 128 nM, respectively. The pIC50 on Orexin receptor type 2 is 7.74; in [1] it was 7.70.
Regarding `CCc1nc(Cl)c2n1CCN([C@@H](C(=O)NC)c1ccccc1)[C@H]2CCc1ccc(C(F)(F)F)cc1F`, the Kp at 3 h in data set [2] is 0.06. The concentration at 3 h is 6.42 µM in data set [3] and 363 nM in [4]. In addition, the pIC50 on Orexin receptor type 2 is 7.92; in data set [1], 7.35.
In the case of `CNC(=O)[C@@H](c1ccccc1)N1CCc2cc(OC)c(OC)cc2[C@@H]1CCc1ccc(C(F)(F)F)cc1` [ALMOREXANT], the Activity worked out at 38% with Rattus norvegicus [5]; 85.8% in the data set on Rattus norvegicus [6]; 14.2% with Rattus norvegicus [7]; 20% in the data set on Rattus norvegicus [8]; 20% with Rattus norvegicus [9]; 43% with Rattus norvegicus [10].

(Values after ChEMBL document CHEMBL2396638, “Structure-activity relationship studies and sleep-promoting activity of novel 1-chloro-5,6,7,8-tetrahydroimidazo[1,5-a]pyrazine derivatives as dual orexin receptor antagonists. Part 2” (Bioorg Med Chem Lett, 2013).)
